Measurements of several laboratories.
Protocols differ between the studies behind these lines.
Observed: metabolic stability
Species: human

O=C1C2N=CN3C(NCc4c(F)ccc5c4CCO5)=NC=C(c4cnc(C(F)(F)F)cc4CN1CC(F)F)C23 (centres unmarked)  scaled CLint (liver microsomes; 100 µM, 30 min): 11.4 mL/min/kg
O=C1c2ccc(COc3cccc(F)c3)nc2CCN1c1ccc(F)cc1  scaled CLint (liver microsomes): 8.8 mL/min/kg
Cc1cc([C@H]2C[C@H]3[C@@H](CF)SC(N)=N[C@@]3(c3ccc(F)cc3F)CO2)on1  scaled CLint (liver microsomes): < 8 mL/min/kg
Nc1nc(-c2cc(F)cc(NC(=O)Nc3cc(F)cc(-c4c[nH]c(N)n4)c3)c2)c[nH]1  scaled CLint (liver microsomes; 5 µM, pH 7.4): < 20.8 mL/min/kg
Cn1cc([C@H]2C[C@H]3CSC(N)=N[C@@]3(c3ccc(F)cc3F)CO2)cn1  scaled CLint (liver microsomes): 9.1 mL/min/kg
Cc1ccc(F)c2cc(C(=O)N[C@@H]3CCC[C@H](N4CCOCC4)C3)[nH]c12  scaled CLint (hepatocytes; 0.5 µM, 2 h): 75 mL/min/kg
Cc1nc2ccc(C(=O)N3CCC4(CC3)Cc3cnn(C(C)C)c3C(O)C4)cc2[nH]1 (centres unmarked)  scaled CLint (liver microsomes): < 8 mL/min/kg
Cc1coc([C@H]2C[C@H]3[C@@H](C)SC(N)=N[C@@]3(c3ccc(F)cc3F)CO2)n1  scaled CLint (liver microsomes): < 8 mL/min/kg
Cc1cccnc1C(=O)Nc1ccc(N2C(=O)c3cccc(Cl)c3C2=O)c(Cl)c1  scaled CLint (liver microsomes; 1 µM, pH 7.4): 16.1 mL/min/kg
O=C(c1ccc(F)cc1)C1CCN(CCn2c(=O)[nH]c3ccccc3c2=O)CC1  scaled CLint (liver microsomes): 44.8 mL/min/kg
Cc1coc([C@H]2C[C@H]3[C@@H](CF)SC(N)=N[C@@]3(c3ccc(F)cc3F)CO2)n1  scaled CLint (liver microsomes): 27.8 mL/min/kg
CC(F)(F)CN1Cc2cc(C(F)(F)F)ncc2C2=CN=C(NCc3c(F)ccc4c3CCO4)N3C=NC(C1=O)C23 (centres unmarked)  scaled CLint (liver microsomes; 100 µM, 30 min): 9.9 mL/min/kg
O=C1c2ncc(COc3ccccc3)cc2CCN1c1ccc(F)cc1  scaled CLint (liver microsomes): 19 mL/min/kg
Cc1ccc(F)c2cc(C(=O)N[C@@H]3CCC[C@H](c4ccncc4)C3)[nH]c12  scaled CLint (hepatocytes; 0.5 µM, 2 h): 32.3 mL/min/kg
O=C1c2ccc(OCc3cccc(F)c3)nc2CCN1c1ccc(F)cn1  scaled CLint (liver microsomes): 18 mL/min/kg
CC(=O)Nc1cc(Nc2cc(NC3CC3)n3ncc(C#N)c3n2)ccc1N1CCC[C@H](O)C1  scaled CLint (hepatocytes; 1 µM, serum-free): 73 mL/min/kg
Nc1nc(-c2cccc(NC(=O)Nc3cccc(-c4c[nH]c(N)n4)c3)c2)c[nH]1  scaled CLint (liver microsomes; 5 µM, pH 7.4): < 20.8 mL/min/kg
CC(C)(C)n1cc2c(n1)C(O)CC1(CCN(C(=O)c3ccc4[nH]ncc4c3)CC1)O2 (centres unmarked)  scaled CLint (liver microsomes): < 8.8 mL/min/kg
Cn1cc([C@H]2C[C@H]3[C@@H](CF)SC(N)=N[C@@]3(c3ccc(F)cc3F)CO2)cn1  scaled CLint (liver microsomes): < 8 mL/min/kg
Nc1nc(-c2ccc(NC(=O)Nc3cccc(-c4c[nH]c(N)n4)c3F)cc2F)c[nH]1  scaled CLint (liver microsomes; 5 µM, pH 7.4): < 20.8 mL/min/kg
